Laboratory results published in publication PMC4388048 (Journal of medicinal chemistry, 2015).

Experiments:
[1] = Optical properties in 100% FBS; format: physicochemical; details: pH 7.4, 37 °C
In short: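 Absorbance (200–1100 nm) and fluorescence (350–1000 nm) spectra were recorded for 1 µM test dye in 100% FBS, pH 7.4, using fibre-optic spectrometers. Excitation was 8 mW from a 655 or 765 nm laser diode, chosen by structure. Quantum yield was calibrated against oxazine 725 in ethylene glycol (QY 19%) and ICG in DMSO (QY 13%), with absorbance matched at 655 and 765 nm.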

[2] = Optical stability in serum; format: in vitro ADME, fetal bovine serum; details: 100% FBS, pH 7.4, 37 °C, 24 h
[3] = In vivo biodistribution and clearance by real-time NIR fluorescence imaging; details: CD-1 mice, 10 nmol intravenously, imaging over 4 h
In short: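 Male CD-1 mice (~25 g) were anesthetised with ketamine 100 mg/kg and xylazine 10 mg/kg i.p., then given 10 nmol of test fluorophore intravenously. Real-time FLARE imaging used 760 nm excitation at 11 mW/cm2 with white light (400–650 nm). Colour and NIR images were acquired together at up to 15 Hz. Resected organs were also imaged. Exposure and normalisation were held constant.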

[4] = format: in vivo; details: CD-1 mice, 10 nmol intravenously, 4 h postinjection, N = 5
In short: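 Anesthetised male CD-1 mice (~25 g; ketamine/xylazine i.p.) received test fluorophore intravenously. After 4 h of imaging, urine was collected from the bladder. Urine volume and optical absorbance were measured to estimate the amount of injected dye excreted.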

Compound	Optical stability in serum [2]	uptake in liver [3]	further results
CC1(C)C(/C=C/C=C/C=C/C=C2\N(CCCCS(=O)(=O)O)c3ccc4ccccc4c3C2(C)C)=[N+](CCCCS(=O)(=O)[O-])c2ccc3ccccc3c21 [ICG, indocyanine green]	–	–	Renal excretion amount in urine [4]: 3 % ID
Mono(2-((E)-2-((E)-2-((4-(carboxymethyl)phenyl)thio)-3-((E)-2-(3,3-dimethyl-5-sulfonato-1-(3-(trimethylammonio)propyl)indolin-2-ylidene)ethylidene)cyclohex-1-en-1-yl)vinyl)-3,3-dimethyl-1-(3-(trimethylammonio)propyl)-3H-indol-1-ium-5-sulfonate) Tribromide [compound 9]	increased stability	weak uptake in liver	–

Continued, in another order:

Optical stability in serum [2]	uptake in liver [3]	Compound	further results
least stable	–	Br.Br.CC1(C)C(/C=C/C2=C(Oc3ccc(CCN)cc3)C(=C/C=C3/N(CCC[N+](C)(C)C)c4ccc(S(=O)(=O)[O-])cc4C3(C)C)/CCC2)=[N+](CCC[N+](C)(C)C)c2ccc(S(=O)(=O)[O-])cc21.[Br-] [compound 4, Mono(2-((E)-2-((E)-2-(4-(2-aminoethyl)phenoxy)-3-((E)-2-(3,3-dimethyl-5-sulfonato-1-(3-(trimethylammonio)propyl)-indolin-2-ylidene)ethylidene)cyclohex-1-en-1-yl)vinyl)-3,3-dimethyl-1-(3-(trimethylammonio)propyl)-3H-indol-1-ium-5-sulfonate) Tribromide]	molar extinction coefficient [1]: highest; quantum yield [1]: highest
–	weak uptake in liver	Br.Br.CC1(C)C(/C=C/C2=C(Sc3ccc(C(=O)O)cc3)C(=C/C=C3/N(CCC[N+](C)(C)C)c4ccc(S(=O)(=O)[O-])cc4C3(C)C)/CCC2)=[N+](CCC[N+](C)(C)C)c2ccc(S(=O)(=O)[O-])cc21.[Br-] [compound 8, Mono(2-((E)-2-((E)-2-((4-carboxyphenyl)thio)-3-((E)-2-(3,3-dimethyl-5-sulfonato-1-(3-(trimethylammonio)propyl)indolin-2-ylidene)ethylidene)cyclohex-1-en-1-yl)vinyl)-3,3-dimethyl-1-(3-(trimethylammonio)propyl)-3H-indol-1-ium-5-sulfonate) Tribromide]	–
increased stability	–	Mono(2-((E)-2-((E)-2-((4-(aminomethyl)phenyl)thio)-3-((E)-2-(3,3-dimethyl-5-sulfonato-1-(3-(trimethylammonio)propyl)indolin-2-ylidene)ethylidene)cyclohex-1-en-1-yl)vinyl)-3,3-dimethyl-1-(3-(trimethylammonio)propyl)-3H-indol-1-ium-5-sulfonate) Tribromide [compound 11]	–
